Assay results: ChEMBL document CHEMBL3112517, “Identification of dihydrostilbenes in Pholidota chinensis as a new scaffold for GABAA receptor modulators” (Bioorg Med Chem, 2014)
Calls of active or inactive are those of the source. The calls are words filed in the database; no cut-off is given here.

How the values were obtained:
[1] = (§1) Potency index, ratio of compound activity for modulation of rat GABAA alpha1beta2gamma2S receptor assessed as EC3 to 10 GABA-induced chloride ion current to clotiazepam activity for modulation of GABAA alpha1beta2gamma2S receptor (unknown origin) assessed as potentiation of EC5 to 10 GABA-induced chloride ion current
[2] = Modulation of GABAA alpha1beta1gamma2S receptor (unknown origin) expressed in Xenopus laevis oocytes assessed as potentiation of EC3 to 10 GABA-induced chloride ion current at holding potential -70 mV by two-microelectrode voltage clamp assay; type: cell-based; details: Homo sapiens
Homo sapiens [3] = organism: Homo sapiens; experiment: Modulation of GABAA alpha4beta2gamma2S receptor (unknown origin) expressed in Xenopus laevis oocytes assessed as potentiation of EC3 to 10 GABA-induced chloride ion current at holding potential -70 mV at 1 to 300 uM by two-microelectrode voltage clamp assay relative to GABA-treated control; type: cell-based
Rattus norvegicus [4] = organism: Rattus norvegicus; experiment: Agonist activity rat GABAA alpha1beta2gamma2S receptor expressed in Xenopus laevis oocytes assessed as potentiation of GABA-induced chloride ion current at holding potential -70 mV at <100 uM compound treated prior to GABA challenge by two-microelectrode voltage clamp assay; type: cell-based
[5] = target: GABA A receptor alpha-2/beta-2/gamma-2 (Homo sapiens) (UniProt P47870+P18507+P47869); experiment: Modulation of GABAA alpha2beta2gamma2S receptor (unknown origin) expressed in Xenopus laevis oocytes assessed as potentiation of EC3 to 10 GABA-induced chloride ion current at holding potential -70 mV at 1 to 300 uM by two-microelectrode voltage clamp assay relative to GABA-treated control; type: cell-based
Rattus norvegicus [6] = organism: Rattus norvegicus; experiment: Allosteric modulation of rat GABAA alpha1beta2gamma2S receptor expressed in Xenopus laevis oocytes assessed as potentiation of EC3 to 10 GABA-induced chloride ion current at holding potential -70 mV at 1 to 300 uM by two-microelectrode voltage clamp assay relative to GABA-treated control; type: cell-based
Method in brief: (§2)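 Stage V–VI Xenopus laevis oocytes were injected with 50 nL of rat α1, β2 and γ2S cRNA mixed 1:1:10 (about 300–3000 pg/nL per subunit), stored at 18 °C in ND96, and recorded on days 1–5. Two-electrode clamp was at −70 mV in pH 7.4 HEPES bath. Compound was applied by fast perfusion with GABA EC3–10, in 1% DMSO final. Enhancement = I(GABA+Comp)/IGABA − 1.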

[7] = (§3) Allosteric modulation of rat GABAA alpha1beta2gamma2S receptor expressed in Xenopus laevis oocytes assessed as potentiation of EC3 to 10 GABA-induced chloride ion current at holding potential -70 mV by two-microelectrode voltage clamp assay; type: cell-based; method in brief: as §2
Rattus norvegicus [8] = organism: Rattus norvegicus; experiment: as §3; type: cell-based; method in brief: as §2
[9] = Modulation of GABAA alpha5beta2gamma2S receptor (unknown origin) expressed in Xenopus laevis oocytes assessed as potentiation of EC3 to 10 GABA-induced chloride ion current at holding potential -70 mV by two-microelectrode voltage clamp assay; type: cell-based; details: Homo sapiens
[10] = target: T1, GABA A receptor alpha-3/beta-2/gamma-2 (Homo sapiens, UniProt P18507+P34903+P47870); experiment: Modulation of GABAA alpha3beta2gamma2S receptor (unknown origin) expressed in Xenopus laevis oocytes assessed as potentiation of EC3 to 10 GABA-induced chloride ion current at holding potential -70 mV by two-microelectrode voltage clamp assay; type: cell-based
T1 sequence (P47870 whole entry): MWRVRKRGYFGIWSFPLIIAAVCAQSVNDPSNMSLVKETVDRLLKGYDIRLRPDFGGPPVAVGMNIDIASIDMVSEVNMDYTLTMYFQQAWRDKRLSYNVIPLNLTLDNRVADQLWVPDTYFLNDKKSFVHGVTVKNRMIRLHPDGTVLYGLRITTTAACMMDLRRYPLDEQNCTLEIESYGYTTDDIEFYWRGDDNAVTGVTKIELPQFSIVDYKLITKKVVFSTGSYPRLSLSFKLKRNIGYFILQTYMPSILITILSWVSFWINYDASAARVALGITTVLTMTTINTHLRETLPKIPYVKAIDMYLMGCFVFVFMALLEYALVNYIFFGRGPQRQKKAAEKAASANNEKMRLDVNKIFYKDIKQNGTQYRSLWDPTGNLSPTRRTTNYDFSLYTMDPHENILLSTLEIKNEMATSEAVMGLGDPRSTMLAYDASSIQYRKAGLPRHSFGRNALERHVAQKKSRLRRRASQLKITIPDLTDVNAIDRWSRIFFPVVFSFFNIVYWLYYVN
T1 sequence (P18507 whole entry): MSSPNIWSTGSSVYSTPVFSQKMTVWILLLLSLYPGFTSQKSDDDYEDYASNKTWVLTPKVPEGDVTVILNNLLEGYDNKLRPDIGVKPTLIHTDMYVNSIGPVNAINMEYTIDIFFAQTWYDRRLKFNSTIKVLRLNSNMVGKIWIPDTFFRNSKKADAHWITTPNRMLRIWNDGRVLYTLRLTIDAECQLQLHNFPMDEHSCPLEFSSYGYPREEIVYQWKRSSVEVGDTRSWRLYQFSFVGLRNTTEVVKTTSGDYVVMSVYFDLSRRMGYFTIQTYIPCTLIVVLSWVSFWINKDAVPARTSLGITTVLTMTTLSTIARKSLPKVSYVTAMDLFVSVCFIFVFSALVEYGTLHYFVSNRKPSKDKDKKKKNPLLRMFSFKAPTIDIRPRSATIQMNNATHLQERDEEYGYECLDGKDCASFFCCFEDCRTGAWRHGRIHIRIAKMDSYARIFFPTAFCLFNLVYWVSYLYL
T1 sequence (P34903 whole entry): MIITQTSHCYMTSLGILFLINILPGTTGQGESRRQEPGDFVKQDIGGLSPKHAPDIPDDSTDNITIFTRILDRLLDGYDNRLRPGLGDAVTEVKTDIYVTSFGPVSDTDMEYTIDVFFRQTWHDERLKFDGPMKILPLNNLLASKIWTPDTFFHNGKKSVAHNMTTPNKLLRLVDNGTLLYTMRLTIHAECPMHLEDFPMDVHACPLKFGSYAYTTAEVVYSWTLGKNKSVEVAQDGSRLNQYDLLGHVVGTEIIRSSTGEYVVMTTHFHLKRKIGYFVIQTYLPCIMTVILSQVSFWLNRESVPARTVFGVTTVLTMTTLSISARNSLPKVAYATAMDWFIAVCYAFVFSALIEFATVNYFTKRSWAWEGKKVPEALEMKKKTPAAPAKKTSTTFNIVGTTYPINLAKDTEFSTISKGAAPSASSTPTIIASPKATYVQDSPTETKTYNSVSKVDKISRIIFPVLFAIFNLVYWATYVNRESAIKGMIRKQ

Homo sapiens [11] = organism: Homo sapiens; experiment: Modulation of GABAA alpha5beta2gamma2S receptor (unknown origin) expressed in Xenopus laevis oocytes assessed as potentiation of EC3 to 10 GABA-induced chloride ion current at holding potential -70 mV at 1 to 300 uM by two-microelectrode voltage clamp assay relative to GABA-treated control; type: cell-based
Homo sapiens [12] = organism: Homo sapiens; experiment: Modulation of GABAA alpha1beta1gamma2S receptor (unknown origin) expressed in Xenopus laevis oocytes assessed as potentiation of EC3 to 10 GABA-induced chloride ion current at holding potential -70 mV at 1 to 300 uM by two-microelectrode voltage clamp assay relative to GABA-treated control; type: cell-based
[13] = as §1, with “midazolam” for “clotiazepam”

Ratio [1]: 4
EC50 [2]: 66.7 µM
Imax (Homo sapiens [3]): 1590%
Activity (Rattus norvegicus [4]): inactive
Imax [5]: 1030%
Imax (Rattus norvegicus [6]): 1510%
EC50 [7]: 52.5 µM
Activity (Rattus norvegicus [8]): Dose-dependent effect
EC50 [9]: 46.7 µM
EC50 [10]: 67.3 µM
Imax (Homo sapiens [11]): 1380%
Imax (Homo sapiens [12]): 1250%
Ratio [13]: 4
Structure (SMILES): COc1cc(O)cc(CCc2cccc(O)c2)c1 [BATATASIN III]
